{
  "source": "ChEMBL document CHEMBL4052683",
  "about": "“The discovery of benzoxazine sulfonamide inhibitors of NaV1.7: Tools that bridge efficacy and target engagement” (Bioorg Med Chem Lett, 2017)",
  "key": {"[1]": {"target": "T1, Sodium channel protein type 9 subunit alpha (Homo sapiens, UniProt Q15858)", "T1 sequence (Q15858 whole entry)": "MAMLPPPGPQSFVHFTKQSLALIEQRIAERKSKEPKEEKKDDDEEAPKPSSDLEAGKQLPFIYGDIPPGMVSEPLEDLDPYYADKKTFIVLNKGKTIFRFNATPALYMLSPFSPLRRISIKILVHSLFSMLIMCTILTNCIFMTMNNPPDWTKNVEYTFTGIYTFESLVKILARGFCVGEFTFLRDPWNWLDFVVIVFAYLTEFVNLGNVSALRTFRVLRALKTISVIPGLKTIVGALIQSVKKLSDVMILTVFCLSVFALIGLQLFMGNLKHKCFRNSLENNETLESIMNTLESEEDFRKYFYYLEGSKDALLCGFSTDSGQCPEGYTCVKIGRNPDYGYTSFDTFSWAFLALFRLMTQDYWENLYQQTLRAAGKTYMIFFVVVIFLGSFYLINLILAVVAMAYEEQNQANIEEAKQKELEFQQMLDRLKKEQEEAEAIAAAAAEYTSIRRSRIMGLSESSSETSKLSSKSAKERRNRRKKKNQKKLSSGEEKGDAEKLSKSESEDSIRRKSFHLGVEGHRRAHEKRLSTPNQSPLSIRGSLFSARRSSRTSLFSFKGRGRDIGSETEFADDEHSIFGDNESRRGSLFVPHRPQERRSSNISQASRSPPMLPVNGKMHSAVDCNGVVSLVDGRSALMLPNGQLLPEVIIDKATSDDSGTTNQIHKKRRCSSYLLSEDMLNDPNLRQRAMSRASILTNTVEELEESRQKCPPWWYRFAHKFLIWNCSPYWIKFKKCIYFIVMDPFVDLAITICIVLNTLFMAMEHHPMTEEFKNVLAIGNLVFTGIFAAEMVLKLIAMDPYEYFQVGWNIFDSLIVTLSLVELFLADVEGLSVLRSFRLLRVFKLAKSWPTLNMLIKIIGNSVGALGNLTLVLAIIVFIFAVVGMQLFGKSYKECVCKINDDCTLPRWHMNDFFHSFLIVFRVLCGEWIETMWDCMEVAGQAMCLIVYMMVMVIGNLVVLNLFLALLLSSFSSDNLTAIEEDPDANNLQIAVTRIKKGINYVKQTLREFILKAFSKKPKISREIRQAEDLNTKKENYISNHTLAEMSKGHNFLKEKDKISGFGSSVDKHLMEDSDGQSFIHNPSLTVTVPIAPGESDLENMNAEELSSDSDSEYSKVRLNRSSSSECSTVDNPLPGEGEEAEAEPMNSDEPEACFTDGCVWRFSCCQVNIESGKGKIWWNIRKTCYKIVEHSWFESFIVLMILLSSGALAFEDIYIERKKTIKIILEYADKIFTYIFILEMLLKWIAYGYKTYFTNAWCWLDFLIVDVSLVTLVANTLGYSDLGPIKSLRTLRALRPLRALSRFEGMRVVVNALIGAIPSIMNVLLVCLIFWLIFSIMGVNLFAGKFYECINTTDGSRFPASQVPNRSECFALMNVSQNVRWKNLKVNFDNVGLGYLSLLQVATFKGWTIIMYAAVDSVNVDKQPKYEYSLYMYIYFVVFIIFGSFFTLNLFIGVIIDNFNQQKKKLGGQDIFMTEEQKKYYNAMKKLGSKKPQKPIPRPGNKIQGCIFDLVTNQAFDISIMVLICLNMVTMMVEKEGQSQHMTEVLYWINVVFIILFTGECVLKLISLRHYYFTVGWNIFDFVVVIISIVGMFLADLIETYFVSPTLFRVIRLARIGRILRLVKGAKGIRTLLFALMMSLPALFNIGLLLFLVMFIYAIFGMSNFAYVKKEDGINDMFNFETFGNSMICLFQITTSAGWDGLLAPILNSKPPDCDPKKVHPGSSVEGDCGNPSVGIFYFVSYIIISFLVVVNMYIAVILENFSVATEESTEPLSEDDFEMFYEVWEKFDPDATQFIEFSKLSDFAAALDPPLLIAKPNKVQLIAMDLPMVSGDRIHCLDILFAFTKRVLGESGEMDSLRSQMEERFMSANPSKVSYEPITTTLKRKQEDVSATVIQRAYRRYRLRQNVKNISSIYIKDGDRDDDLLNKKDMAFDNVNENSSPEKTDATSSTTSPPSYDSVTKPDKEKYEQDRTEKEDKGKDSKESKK", "assay": "Inhibition of human NaV1.7 expressed in HEK293 cells at holding potential of -125 mV with test potentials to -10 mV by whole cell voltage clamp method", "assay_type": "cell-based"}, "[2]": {"target": "Sodium channel protein type 9 subunit alpha (Rattus norvegicus, UniProt O08562)", "sequence (O08562 whole entry)": "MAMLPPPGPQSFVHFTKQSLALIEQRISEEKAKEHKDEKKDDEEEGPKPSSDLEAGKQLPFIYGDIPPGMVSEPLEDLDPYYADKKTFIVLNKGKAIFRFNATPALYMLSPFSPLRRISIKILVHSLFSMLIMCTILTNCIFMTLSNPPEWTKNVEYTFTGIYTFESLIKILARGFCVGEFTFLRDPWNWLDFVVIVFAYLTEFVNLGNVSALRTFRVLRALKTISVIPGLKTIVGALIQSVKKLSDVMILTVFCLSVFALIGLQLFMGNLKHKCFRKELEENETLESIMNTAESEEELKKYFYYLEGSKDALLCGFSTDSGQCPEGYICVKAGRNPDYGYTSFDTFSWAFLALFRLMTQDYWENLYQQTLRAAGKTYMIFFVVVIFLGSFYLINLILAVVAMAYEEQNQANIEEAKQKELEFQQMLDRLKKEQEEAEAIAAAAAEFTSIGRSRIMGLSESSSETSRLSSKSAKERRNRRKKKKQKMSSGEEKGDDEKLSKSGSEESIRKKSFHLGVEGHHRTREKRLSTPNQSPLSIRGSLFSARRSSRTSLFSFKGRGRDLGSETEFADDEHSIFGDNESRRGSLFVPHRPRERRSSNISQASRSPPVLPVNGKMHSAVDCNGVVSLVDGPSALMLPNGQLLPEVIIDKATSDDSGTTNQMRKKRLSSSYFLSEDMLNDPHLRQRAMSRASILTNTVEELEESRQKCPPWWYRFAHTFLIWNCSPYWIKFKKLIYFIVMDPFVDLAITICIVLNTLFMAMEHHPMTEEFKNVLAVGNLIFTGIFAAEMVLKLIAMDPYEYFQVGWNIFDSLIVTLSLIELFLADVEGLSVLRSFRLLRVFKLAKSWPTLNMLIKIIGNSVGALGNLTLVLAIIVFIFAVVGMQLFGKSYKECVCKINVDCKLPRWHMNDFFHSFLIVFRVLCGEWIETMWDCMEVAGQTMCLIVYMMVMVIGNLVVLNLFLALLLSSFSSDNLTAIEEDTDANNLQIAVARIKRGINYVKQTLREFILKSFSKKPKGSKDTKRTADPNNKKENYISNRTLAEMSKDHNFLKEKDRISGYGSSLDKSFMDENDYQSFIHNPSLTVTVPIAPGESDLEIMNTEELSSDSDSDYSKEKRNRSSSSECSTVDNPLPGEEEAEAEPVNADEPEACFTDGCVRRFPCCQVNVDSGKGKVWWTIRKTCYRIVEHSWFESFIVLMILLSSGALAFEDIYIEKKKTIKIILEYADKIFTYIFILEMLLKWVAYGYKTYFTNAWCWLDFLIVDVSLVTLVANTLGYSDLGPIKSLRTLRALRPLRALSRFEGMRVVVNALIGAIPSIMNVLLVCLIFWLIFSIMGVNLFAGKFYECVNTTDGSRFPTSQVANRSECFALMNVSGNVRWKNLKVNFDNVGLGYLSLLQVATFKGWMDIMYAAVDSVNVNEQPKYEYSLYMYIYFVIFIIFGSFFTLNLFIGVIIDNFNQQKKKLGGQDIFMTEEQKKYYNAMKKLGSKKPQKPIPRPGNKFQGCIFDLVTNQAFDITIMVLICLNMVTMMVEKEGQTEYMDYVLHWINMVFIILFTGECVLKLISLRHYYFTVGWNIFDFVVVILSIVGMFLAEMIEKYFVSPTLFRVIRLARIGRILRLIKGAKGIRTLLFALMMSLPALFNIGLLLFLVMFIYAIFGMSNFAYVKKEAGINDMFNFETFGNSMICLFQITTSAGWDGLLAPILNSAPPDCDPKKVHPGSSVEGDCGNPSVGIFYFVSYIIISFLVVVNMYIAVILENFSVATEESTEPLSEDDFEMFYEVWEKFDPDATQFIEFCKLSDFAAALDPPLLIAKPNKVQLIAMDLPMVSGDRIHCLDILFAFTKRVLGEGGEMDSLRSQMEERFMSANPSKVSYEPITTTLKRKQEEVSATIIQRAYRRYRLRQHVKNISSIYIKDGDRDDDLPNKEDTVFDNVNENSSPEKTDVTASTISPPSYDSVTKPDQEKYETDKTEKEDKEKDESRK", "assay": "Inhibition of rat NaV1.7 by cell based whole cell voltage clamp method", "how_it_was_run": "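PatchXpress electrophysiology was run with a protocol giving about 20% channel inactivation. At least four concentrations at half-log spacing were applied one at a time, with washout, current recovery and holding voltage reset between each. Data were pooled from at least 10 cells, with 2–3 points per concentration, and fitted with a 4-parameter Hill curve to give one IC50.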"}, "[3]": {"target": "Sodium channel protein type 5 subunit alpha (Homo sapiens, UniProt Q14524)", "assay": "Inhibition of human NaV1.5 expressed in […] cells at holding potential of -125 mV with test potentials to -10 mV by whole cell voltage clamp method", "assay_type": "cell-based"}, "[4]": {"assay": "Clearance in pooled rat liver microsomes at 1 uM in presence of NADPH by LC-MS/MS method", "assay_type": "ADME, microsome", "conditions": "read-out: CLH"}, "[5]": {"assay": "Clearance in pooled human liver microsomes at 1 uM in presence of NADPH by LC-MS/MS method", "assay_type": "ADME, microsome", "conditions": "read-out: CLH"}, "[6]": {"assay": "Unbound fraction in rat plasma at 5 uM by ultracentrifugation and LC-MS/MS method", "assay_type": "ADME, cell-free"}, "[7]": {"assay": "Protein binding in rat plasma at 5 uM by ultracentrifugation and LC-MS/MS method", "assay_type": "ADME, cell-free", "conditions": "read-out: PPB (converted)"}, "[8]": {"assay": "Protein binding in mouse plasma at 5 uM by ultracentrifugation and LC-MS/MS method", "assay_type": "ADME, cell-free", "conditions": "read-out: PPB (converted)"}, "[9]": {"assay": "AUC (infinity) in rat at 0.5 mg/kg, iv by LC-MS/MS method", "assay_type": "ADME, organism-based", "design": "dose 0.5 mg/kg, time infinity, route intravenous", "conditions": "in vivo", "how_it_was_run": "(§1)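 Male rats got 0.5 mg/kg IV as a DMSO solution. Unbound clearance was taken as rat clearance divided by the unbound fraction from equilibrium dialysis.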"}, "[10]": {"assay": "AUC (infinity) in rat at 10 mg/kg, po by LC-MS/MS method", "assay_type": "ADME, organism-based", "design": "dose 10 mg/kg, route oral, time infinity", "conditions": "in vivo"}, "[11]": {"assay": "AUC (infinity) in mouse at 30 mg/kg, po by LC-MS/MS method", "assay_type": "ADME, organism-based", "design": "dose 30 mg/kg, time infinity, route oral", "conditions": "in vivo"}, "[12]": {"assay": "Half life in rat at 0.5 mg/kg, iv by LC-MS/MS method", "assay_type": "ADME, organism-based", "conditions": "in vivo", "how_it_was_run": "as §1"}, "[13]": {"assay": "Cmax in mouse at 30 mg/kg, po by LC-MS/MS method", "assay_type": "ADME, organism-based", "design": "dose 30 mg/kg, route oral", "conditions": "in vivo"}, "[14]": {"assay": "Tmax in rat at 10 mg/kg, po by LC-MS/MS method", "assay_type": "ADME, organism-based", "conditions": "in vivo"}, "[15]": {"assay": "Oral bioavailability in rat at 10 mg/kg by LC-MS/MS method", "assay_type": "ADME, organism-based", "conditions": "in vivo"}, "Plasma [16]": {"tested_on": "Plasma", "assay": "Plasma concentration in Sprague-Dawley rat model of formalin-induced nociception behavior at 10 mg/kg, po", "assay_type": "ADME, organism-based", "conditions": "in vivo", "how_it_was_run": "(§2)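 Sprague Dawley rats got 10, 30 or 100 mg/kg PO in 30% (w/v) hydroxypropyl β-cyclodextrin, pH 10.0 with KOH. Total phase II formalin-induced flinches were counted. Morphine sulfate 2 mg/kg SC served as control. Unbound plasma levels were measured and compared with the rat NaV1.7 IC50.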"}, "Plasma [17]": {"tested_on": "Plasma", "assay": "Plasma concentration in C57BL/6 mouse model of formalin-induced nociception behavior at 60 mg/kg, po", "assay_type": "ADME, organism-based", "conditions": "in vivo", "how_it_was_run": "(§3)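 Male C57BL/6 mice got 30, 60 or 100 mg/kg PO in 30% (w/v) hydroxypropyl β-cyclodextrin in water, pH 10.0 with KOH. Formalin (2%) was injected subcutaneously into the dorsal hind paw, and total phase II paw licking and lifting were scored. Morphine sulfate 3 mg/kg SC served as control. Unbound plasma concentration was divided by the mouse NaV1.7 IC50.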"}, "Plasma [18]": {"tested_on": "Plasma", "assay": "Plasma concentration in C57BL/6 mouse model of histamine-induced pruritus at 100 mg/kg, po", "assay_type": "ADME, organism-based", "conditions": "in vivo", "how_it_was_run": "(§4)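 Male C57BL/6 mice got 30, 60 or 100 mg/kg PO in 30% hydroxypropyl β-cyclodextrin, pH 10.0, 120 min before the test. Histamine (8.15mM) was given intradermally to the nape of the neck just before testing, and scratch bouts were counted over 0–30 min. Diphenhydramine 30 mg/kg PO in water, 90 min before, served as control. Unbound plasma concentrations were measured.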"}, "[19]": {"assay": "Ratio of unbound plasma concentration in Sprague-Dawley rat model of formalin-induced nociception behavior at 100 mg/kg, po to IC50 for rat Nav1.7 by whole cell voltage clamp method", "how_it_was_run": "(§5)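 Total phase II formalin-induced flinches were scored. Unbound plasma concentration was determined at each dose and related to the rat NaV1.7 IC50.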"}, "[20]": {"assay": "Ratio of unbound plasma concentration in C57BL/6 mouse model of histamine-induced pruritus at 60 mg/kg, po to IC50 for mouse Nav1.7 by whole cell voltage clamp method", "how_it_was_run": "(§6)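 The formalin arm received 2% formalin subcutaneously into the dorsal hind paw, and total phase II licking and lifting was scored. The pruritus arm was dosed 120 min before histamine (8.15mM, intradermal, nape of neck), and scratch bouts were counted over 0-30 min. Unbound plasma concentration was determined at each dose.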"}, "Rattus norvegicus [21]": {"tested_on": "Rattus norvegicus", "assay": "Analgesic activity in Sprague-Dawley rat model of formalin-induced nociception behavior assessed as reduction in formalin-evoked paw flinching at 10 mg/kg, po", "assay_type": "functional", "how_it_was_run": "as §2"}, "Rattus norvegicus [22]": {"tested_on": "Rattus norvegicus", "assay": "Analgesic activity in Sprague-Dawley rat model of formalin-induced nociception behavior assessed as reduction in formalin-evoked paw flinching at 30 mg/kg, po", "assay_type": "functional", "how_it_was_run": "as §2"}, "Mus musculus [23]": {"tested_on": "Mus musculus", "assay": "Analgesic activity in C57BL/6 mouse model of formalin-induced nociception behavior assessed as reduction in formalin-evoked paw lifting/licking at 30 mg/kg, po", "assay_type": "functional", "how_it_was_run": "as §3"}, "Mus musculus [24]": {"tested_on": "Mus musculus", "assay": "Analgesic activity in C57BL/6 mouse model of formalin-induced nociception behavior assessed as reduction in formalin-evoked paw lifting/licking at 100 mg/kg, po", "assay_type": "functional", "how_it_was_run": "as §3"}, "Mus musculus [25]": {"tested_on": "Mus musculus", "assay": "Anti-pruritic activity in C57BL/6 mouse model of histamine-induced pruritus assessed as reduction in histamine-induced scratching at 30 mg/kg, po dosed 120 mins before test", "assay_type": "functional", "how_it_was_run": "as §4"}, "Plasma [26]": {"tested_on": "Plasma", "assay": "Unbound plasma concentration in Sprague-Dawley rat model of formalin-induced nociception behavior at 100 mg/kg, po", "assay_type": "ADME, organism-based", "conditions": "in vivo", "how_it_was_run": "as §5"}, "Plasma [27]": {"tested_on": "Plasma", "assay": "Unbound plasma concentration in C57BL/6 mouse model of formalin-induced nociception behavior at 100 mg/kg, po", "assay_type": "ADME, organism-based", "conditions": "in vivo", "how_it_was_run": "as §6"}, "Plasma [28]": {"tested_on": "Plasma", "assay": "Unbound plasma concentration in C57BL/6 mouse model of histamine-induced pruritus at 100 mg/kg, po", "assay_type": "ADME, organism-based", "conditions": "in vivo", "how_it_was_run": "as §6"}, "[29]": {"target": "Histamine H2 receptor (Homo sapiens) (UniProt P25021)", "sequence (P25021 whole entry)": "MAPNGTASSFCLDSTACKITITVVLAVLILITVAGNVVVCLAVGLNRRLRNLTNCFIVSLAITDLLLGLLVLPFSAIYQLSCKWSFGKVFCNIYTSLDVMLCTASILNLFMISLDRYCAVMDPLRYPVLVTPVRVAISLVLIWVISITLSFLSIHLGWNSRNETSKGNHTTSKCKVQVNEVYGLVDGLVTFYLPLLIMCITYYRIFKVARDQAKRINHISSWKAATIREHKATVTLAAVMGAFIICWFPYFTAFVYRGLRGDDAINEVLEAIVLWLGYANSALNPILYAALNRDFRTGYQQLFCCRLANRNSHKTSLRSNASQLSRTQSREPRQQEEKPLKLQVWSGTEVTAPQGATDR", "assay": "Displacement of [125I]APT from human recombinant histamine H2 receptor expressed in CHO cells at 10 uM by radioligand displacement assay", "assay_type": "cell-based"}, "[30]": {"target": "Histamine H3 receptor (Homo sapiens) (UniProt Q9Y5N1)", "sequence (Q9Y5N1 whole entry)": "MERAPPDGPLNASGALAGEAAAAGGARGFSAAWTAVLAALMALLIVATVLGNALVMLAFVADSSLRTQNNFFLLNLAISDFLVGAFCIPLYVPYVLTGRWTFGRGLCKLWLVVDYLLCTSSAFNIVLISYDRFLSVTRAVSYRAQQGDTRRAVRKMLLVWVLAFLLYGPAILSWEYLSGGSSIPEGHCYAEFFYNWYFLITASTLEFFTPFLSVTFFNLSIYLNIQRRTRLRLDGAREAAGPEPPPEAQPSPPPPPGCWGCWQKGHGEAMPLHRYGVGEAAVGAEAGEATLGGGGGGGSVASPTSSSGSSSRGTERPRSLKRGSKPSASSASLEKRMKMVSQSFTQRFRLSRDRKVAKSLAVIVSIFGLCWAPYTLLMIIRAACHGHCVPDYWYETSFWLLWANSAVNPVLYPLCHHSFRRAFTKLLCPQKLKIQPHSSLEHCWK", "assay": "Displacement of [3H]N-alpha-Me-histamine from human recombinant histamine H3 receptor expressed in CHO cells at 10 uM by radioligand displacement assay", "assay_type": "cell-based"}, "[31]": {"target": "T1, Sodium channel protein type 9 subunit alpha", "assay": "Displacement of (P)-1-(30-chloro-2-fluoro-5,50-dimethoxy-[1,10biphenyl]-4-yl)-N-(isoxazol-3-yl)-2-oxo-1,2-dihydroquinoline-6-sulfonamide[50-methoxy-C3H3] from human NaV1.7 expressed in HEK293 cell membranes incubated for 1 hr by beta counting method", "how_it_was_run": "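Human NaV1.7 radioligand displacement using the tritiated 5'-methoxy-labelled dihydroquinoline sulfonamide ligand, which binds the VSDIV pocket.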"}, "[32]": {"assay": "Apparent permeability in MDCK vector control cells at 5 uM", "conditions": "dog"}},
  "note": "pIC50: −log10 of the molar value. Active and inactive are the calls of the source. The calls are words filed in the database; no cut-off is given here.",
  "data": [
    {"smiles": "N#Cc1cc(C(F)(F)F)ccc1N1CCOc2cc(S(=O)(=O)Nc3nccs3)c(F)cc21", "values": [
      {"measurement": "pIC50", "setting": "[1]", "result": 6.85},
      {"measurement": "pIC50", "setting": "[2]", "result": 7.17},
      {"measurement": "pIC50", "setting": "[3]", "result": "6.48 to 6.49"},
      {"measurement": "microsomal CLint at 1 µM", "setting": "[4]", "result": "< 14", "unit": "µL/min/mg"},
      {"measurement": "microsomal CLint at 1 µM", "setting": "[5]", "result": "< 14", "unit": "µL/min/mg"},
      {"measurement": "fraction unbound at 5 µM", "setting": "[6]", "result": 0.015},
      {"measurement": "fraction unbound at 5 µM", "setting": "[7]", "result": 0.015},
      {"measurement": "fraction unbound at 5 µM", "setting": "[8]", "result": 0.006},
      {"measurement": "AUC(0-inf)", "setting": "[9]", "result": 1.8, "unit": "µM·h"},
      {"measurement": "AUC(0-inf)", "setting": "[10]", "result": 20, "unit": "µM·h"},
      {"measurement": "AUC(0-inf)", "setting": "[11]", "result": 790, "unit": "µM·h"},
      {"measurement": "half-life", "setting": "[12]", "result": 3.6, "unit": "h"},
      {"measurement": "Cmax", "setting": "[13]", "result": 58, "unit": "µM"},
      {"measurement": "Tmax", "setting": "[14]", "result": 6.7, "unit": "h"},
      {"measurement": "bioavailability", "setting": "[15]", "result": 57, "unit": "%"},
      {"measurement": "concentration", "setting": "Plasma [16]", "result": 1.7, "unit": "µM"},
      {"measurement": "concentration", "setting": "Plasma [17]", "result": 100, "unit": "µM"},
      {"measurement": "concentration", "setting": "Plasma [18]", "result": 113, "unit": "µM"},
      {"measurement": "Ratio", "setting": "[19]", "result": 3.6},
      {"measurement": "Ratio", "setting": "[20]", "result": 10},
      {"measurement": "MPE", "setting": "Rattus norvegicus [21]", "result": 17, "unit": "%"},
      {"measurement": "MPE", "setting": "Rattus norvegicus [22]", "result": 39, "unit": "%"},
      {"measurement": "MPE", "setting": "Mus musculus [23]", "result": 5, "unit": "%"},
      {"measurement": "MPE", "setting": "Mus musculus [24]", "result": 77, "unit": "%"},
      {"measurement": "MPE", "setting": "Mus musculus [25]", "result": 37, "unit": "%"},
      {"measurement": "Cp(f)", "setting": "Plasma [26]", "result": 0.18, "unit": "µM"},
      {"measurement": "Cp(f)", "setting": "Plasma [27]", "result": 0.92, "unit": "µM"},
      {"measurement": "Cp(f)", "setting": "Plasma [28]", "result": 0.68, "unit": "µM"},
      {"measurement": "inhibition", "setting": "[29]", "result": "inactive"},
      {"measurement": "inhibition", "setting": "[30]", "result": "inactive"},
      {"measurement": "pIC50", "setting": "[31]", "result": 7.43},
      {"measurement": "Papp at 5 µM", "setting": "[32]", "result": 19, "unit": "×10⁻⁶ cm/s"}
    ]}
  ]
}
